Source: PubChem (several laboratories)
T cruzi repl – blocks replication of Trypanosoma cruzi | T. cruzi beta-gal in NIH3T3, luminescence, 90 h | inhibition, % (test concentration not listed) | actives 1.4% (n = 300,000);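 active means mean inhibition across valid replicates above about 55%, limit read from the data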;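 further: signal also drops with host cell toxicity which is not excluded here; 0% = plate median of DMSO wells and 100% = zero luminescence signal; higher percent means less beta-gal luminescence so fewer parasites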
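Material: NIH/3T3 host cells with β-galactosidase reporter T. cruzi; Input: 5,000 host fibroblasts per well; Medium: DMEM, 2% fetal bovine serum; Compound: 50 nL DMSO compound solution per well; Schedule: 3 h host attachment, then at least 90 h co-culture; Detection: luminescent β-galactosidase signal after 60 min lysis.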
CSC inhib – cancer stem cell inhibition | inhibition, % at 7.5 µM | cancer stem cell-like cells viability, luminescence | actives 1.1% (n = 300,000) | AID 2717; in the data active means inhibition above about 75%; tested in HMLE shEcad cells
Calb FLC – affects C. albicans growth with fluconazole; C. albicans CaCi-2 + fluconazole, Alamar Blue growth, 48 h; growth inhibition, % (concentration not given with the values); actives 0.57% (n = 300,000); AID 1979;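 active means growth inhibition above about 58% in most replicates, limit read from the data, passing the limit was not always enough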;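 further: all wells also contain fluconazole at 8 µg/ml as a sub-toxic cotreatment; 0% = median of DMSO wells and 100% = median of geldanamycin control wells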
SKKanGAS inh – SKKanGAS growth inhibition; S. pyogenes SKKanGAS, kanamycin growth, BacTiter-Glo, 6 h; inhibition, % at 7.5 µM; actives 1.3% (n = 300,000);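 active means mean replicate score, as percent of positive control median, at least 50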;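 further: strain carries kanamycin resistance gene driven by streptokinase promoter and grows in 40 µg/ml kanamycin; loss of luminescence reflects streptokinase promoter inhibition or plain growth inhibition; 0% = median of DMSO wells and 100% = positive control at its reference dose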
Mdm2-MdmX inh – disrupts the human Mdm2-MdmX interaction. inhibition, % at 8 µM. actives 3% (n = 330,000). O15151+Q00987. SaOS-2 split-luciferase Mdm2/MdmX complementation, luminescence;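 active means inhibition of at least 50% at 8 µM in the primary screen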
Target sequence (O15151 whole entry, looked up): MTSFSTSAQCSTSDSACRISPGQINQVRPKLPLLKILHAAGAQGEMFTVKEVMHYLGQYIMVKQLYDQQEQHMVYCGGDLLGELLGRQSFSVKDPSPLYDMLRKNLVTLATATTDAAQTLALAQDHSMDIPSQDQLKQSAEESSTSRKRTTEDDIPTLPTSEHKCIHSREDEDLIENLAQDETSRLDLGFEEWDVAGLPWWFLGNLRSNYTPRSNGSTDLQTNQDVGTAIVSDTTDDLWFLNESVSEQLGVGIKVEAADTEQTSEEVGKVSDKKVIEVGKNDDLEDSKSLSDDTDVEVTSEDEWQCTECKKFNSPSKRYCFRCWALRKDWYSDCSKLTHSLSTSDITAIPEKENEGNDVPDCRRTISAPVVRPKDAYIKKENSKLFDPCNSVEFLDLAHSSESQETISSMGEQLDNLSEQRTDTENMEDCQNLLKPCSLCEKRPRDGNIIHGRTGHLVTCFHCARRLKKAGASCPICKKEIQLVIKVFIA
Target sequence (Q00987 whole entry, looked up): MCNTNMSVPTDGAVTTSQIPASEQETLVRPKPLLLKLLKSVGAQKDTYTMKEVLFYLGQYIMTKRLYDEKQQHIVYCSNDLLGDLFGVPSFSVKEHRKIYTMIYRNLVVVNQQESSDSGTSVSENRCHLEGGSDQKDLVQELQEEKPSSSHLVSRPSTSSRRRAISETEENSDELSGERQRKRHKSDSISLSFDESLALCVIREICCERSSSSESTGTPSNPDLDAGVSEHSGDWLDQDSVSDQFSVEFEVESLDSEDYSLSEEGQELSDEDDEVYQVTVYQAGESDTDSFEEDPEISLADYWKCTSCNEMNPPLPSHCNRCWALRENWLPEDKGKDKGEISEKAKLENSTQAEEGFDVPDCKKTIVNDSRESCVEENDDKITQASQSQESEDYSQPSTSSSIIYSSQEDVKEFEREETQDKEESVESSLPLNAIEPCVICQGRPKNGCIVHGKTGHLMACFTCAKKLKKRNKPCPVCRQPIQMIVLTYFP
Beta cell apopt – blocks beta cell apoptosis. INS-1E cytokine-induced death, ATP luminescence, 48 h; percent of positive-control rescue, neutral wells zero. protection from apoptosis, % (concentration not given with the values). actives 0.8% (n = 300,000). AID 435005;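 active means Every replicate reaches about 75%, or at least half do and their mean reaches it too, limit read from the data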;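 further: 0% = cytokine-treated negative control wells and 100% = positive control rescue; higher means more ATP so stronger rescue from cytokine killing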
Mdm2-MdmX conf – human Mdm2/MdmX binding inhibition, confirmed. actives 55% (n = 10,000). inhibition, % at 8 µM. luminescent assay. shares compounds with Mdm2-MdmX inh. AID 489028; in the data active means inhibition above about 40%
Full FLuc ctr – inhibits full-length luciferase, flagging false Mdm2/MdmX hits; shares compounds with Mdm2-MdmX inh; SaOS-2 full-length luciferase counterscreen, luminescence; inhibition, % at 8 µM; actives 77% (n = 6,200); AID 504607;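 active means mean inhibition at 8 µM reaching about 37%, which flags the compound as non-specific, limit read from the data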;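 further: p53-null SaOS-2 cells with luciferase driven by a doxycycline-inducible promoter; compound on cells about two nights before reading with doxycycline added after day one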
Starred values were filed as active, the others as inactive; ? = inconclusive; . = not tested or not shown. This is a sample that favours compounds with a hit; in the whole collection about 5.7% have one here.

SMILES	T cruzi repl	CSC inhib	Calb FLC	SKKanGAS inh	Mdm2-MdmX inh	Beta cell apopt	Mdm2-MdmX conf	Full FLuc ctr
CN(CCN(C)C(C)(C)C)C(=O)C(c1ccccc1)c1ccccc1	-8	-4	22	-5	8	-5	.	.
COc1cccc(-c2cc(C(=O)Nc3ccc(N(C)C(C)=O)cc3)c3cc(Br)ccc3n2)c1	61*	32	-13	29	62*	15	1	.
COc1ccc(NS(=O)(=O)c2ccc(O)c(C(=O)OCC(=O)NC(C)C3CC4CCC3C4)c2)cc1 (stereo not drawn)	-3	.	-14	21	4	.	.	.
Cc1cc(Oc2ccc(=O)n(C)n2)nc(=S)[nH]1	-26	-12	-2	2	3	-4	.	.
O=C(N/N=C\c1ccc(Cl)s1)c1ccc(Cn2cccn2)o1	-15	3	2	-3	8	-4	.	.
CCOc1ccc(C(=O)CCC(=O)Nc2cccc(S(=O)(=O)N3CCCCC3)c2)cc1	.	-1	.	.	24	-3	.	.
COc1cc2ccccc2cc1C(=O)NC1CCC(C)CC1 (stereo not drawn)	.	16	.	.	-103	-16	.	.
Cc1ccccc1[C@]1(C)ON(c2ccccc2C(F)(F)F)C1=O	.	55	.	.	80*	-12	46*	59*
O=C(NNc1ccccc1Br)C(O)(c1cccc(C(F)(F)F)c1)c1cccc(C(F)(F)F)c1	44	12	-4	101*	94*	125*	78*	87*
CC[C@@H](C)[C@H](CNC)NC[C@@H](Cc1cccc2ccccc12)NCCc1cccc(C(F)(F)F)c1	38	?	112*	99*	100*	14	100*	52*
Cc1cnc(C(=O)N2CCN(S(=O)(=O)c3cccc(Br)c3)CC2)cn1	.	-19	.	.	9	-3	.	.
O=C(NCC1CCCO1)c1c(O)c2cccc3c2n(c1=O)CC3 (stereo not drawn)	-1	4	-1	4	69*	1	69*	55*
O=C(NCc1ccccc1Cl)c1ccc(CS(=O)Cc2ccc(Cl)cc2)o1 (stereo not drawn)	3	-12	6	2	12	2	.	.
O=C(N/N=C/c1c(O)ccc2ccccc12)c1cccc(C(F)(F)F)c1	57*	.	90*	120*	74*	.	81*	21
COc1cc(C(=O)Nc2ccc3c(c2)ncn3C)cc(OC)c1OC	-109	54	12	-1	55*	32	55*	58*
COc1ccccc1CN1CCC(CNS(=O)(=O)c2cc(-c3cc(C)no3)ccc2C)CC1	29	24	19	3	56*	-10	44*	75*
CC(=O)c1cccc(NC(=S)N2CCN(CCN3C(=O)c4cccc5cccc(c45)C3=O)CC2)c1	5	4	-17	6	65*	48	-29	.
CCc1nc(NC(=O)Cc2csc(C)n2)sc1C(=O)OC	-7	-1	-13	7	4	2	.	.
CCCCCCSc1ccc([C@@H]2[C@@H]3C(=O)N(CC)C(=O)[C@@H]3[C@]3(C(=O)OC)CCCCN23)cc1	.	68	.	.	52*	0	6	.
CCCN1CCN(C(=O)CCc2nnc3ccc(N4CCN(c5cccc(OC)c5)CC4)nn23)CC1	-3	-24	6	-2	-4	4	.	.
CC(C)c1cccc(-c2ccc3c(c2)S(=O)(=O)c2cccc(C(=O)NCc4ccccc4)c2C3=O)c1	.	.	.	.	59*	15	30	.
COc1cc(OC)c2cc(C(=O)N/N=C/c3cccc(OC)c3O)[nH]c2c1	22	125*	2	21	69*	97*	62*	34
CCC(C)NS(=O)(=O)c1ccc(S(=O)(=O)N(CC(=O)Nc2ccccc2)CC2CCCO2)cc1 (stereo not drawn)	13	-8	8	13	10	1	.	.
N#Cc1c(NC(=O)CSc2ncc(-c3ccccc3)n2CC2CCCO2)sc2c1CCCC2 (stereo not drawn)	29	.	10	6	76*	7	42*	67*
Cc1ccc(Nc2c(-c3ccccn3)nc3cc(C)ccn23)cc1	76*	98*	?	101*	92*	103*	89*	55*
SMILES	T cruzi repl	CSC inhib	Calb FLC	SKKanGAS inh	Mdm2-MdmX inh	Beta cell apopt	Mdm2-MdmX conf	Full FLuc ctr
COc1ccc([N+](=O)[O-])cc1NC(=O)COC(=O)Cn1cnc2ccccc2c1=O	.	7	.	.	-18	-2	.	.
COc1nc(-c2ccccc2)ncc1S(=O)(=O)c1ccccc1	18	6	-16	-9	17	-2	.	.
C=CCn1c(Cc2ccccc2)nc2c(cnn2-c2ccccc2)c1=O	15	28	-5	22	21	16	.	.
NS(=O)(=O)c1ccc(N=Nc2ccc(O)c3ncccc23)cc1	66*	50	79*	11	62*	121*	52*	48*
COc1ccc(C(=O)CSc2nnc(CNc3ccc(C)cc3C)o2)cc1	-14	2	-9	0	19	0	.	.
COc1ccc(OCc2cc(=O)[nH]c3ccccc23)cc1	-2	6	52	2	10	3	.	.
CCOC(=O)c1c(NC(=O)CSc2ncccn2)sc2c1CC(C)(C)NC2(C)C	31	-17	10	-3	35	-7	.	.
CCC1CCCCN1C(=O)c1cc(S(=O)(=O)N2CCOCC2)ccc1C (stereo not drawn)	.	1	.	.	24	0	.	.
CCN(Cc1ccc(OC)c(F)c1)C(=O)C1CCCO1 (stereo not drawn)	5	-13	2	0	-5	-9	.	.
O=C(NC(=S)Nc1ccc(NC(=O)c2cccs2)cc1)c1ccco1	8	-1	2	-3	-29	0	.	.
COc1ccc2nc(N3C(=O)/C(=C/c4ccccc4)NC3=S)sc2c1	-11	-3	-9	92*	54*	14	38	.
C=CC[C@H](CC(=O)N(CCO)Cc1ccccc1)C(=O)N[C@H](COC(=O)[C@@H](CC=C)Cc1ccc(F)cc1)Cc1c[nH]c2ccccc12	.	8	.	.	86*	1	38	71*
CCCCCCc1cc2cc(-c3nnc(-c4ccccc4O)o3)c(=O)oc2cc1O	8	109*	20	98*	73*	106*	91*	22
O=C(CCS(=O)(=O)c1ccccc1)Nc1ccccn1	-9	.	23	-9	23	-13	.	.
O=C(c1ccc(Cl)nc1)N1CCN(C/C=C/c2ccccc2)CC1	2	1	4	0	-29	5	.	.
Cc1ccc(NS(=O)(=O)c2ccc(-c3cnc(C4CC4)o3)cc2)c(C)c1	-3	?	12	3	77*	21	56*	95*
